Test results taken from ChEMBL document CHEMBL1138796, “Novel 5-HT7 receptor inverse agonists. Synthesis and molecular modeling of arylpiperazine- and 1,2,3,4-tetrahydroisoquinoline-based arylsulfonamides” (J Med Chem, 2004).
“And” between values parts separate entries of the source, which are not always exact repeats. Identical values can stand only once.

Tests used:
[1] = pKa; type: physicochemical
[2] = molecular target: 5-hydroxytryptamine receptor 7 (Rattus norvegicus, UniProt P32305); experiment: Binding affinity towards rat 5-HT7 receptor expressed in HEK cells; type: cell-based, HEK293
Chain of 5-hydroxytryptamine receptor 7 (P32305 whole entry): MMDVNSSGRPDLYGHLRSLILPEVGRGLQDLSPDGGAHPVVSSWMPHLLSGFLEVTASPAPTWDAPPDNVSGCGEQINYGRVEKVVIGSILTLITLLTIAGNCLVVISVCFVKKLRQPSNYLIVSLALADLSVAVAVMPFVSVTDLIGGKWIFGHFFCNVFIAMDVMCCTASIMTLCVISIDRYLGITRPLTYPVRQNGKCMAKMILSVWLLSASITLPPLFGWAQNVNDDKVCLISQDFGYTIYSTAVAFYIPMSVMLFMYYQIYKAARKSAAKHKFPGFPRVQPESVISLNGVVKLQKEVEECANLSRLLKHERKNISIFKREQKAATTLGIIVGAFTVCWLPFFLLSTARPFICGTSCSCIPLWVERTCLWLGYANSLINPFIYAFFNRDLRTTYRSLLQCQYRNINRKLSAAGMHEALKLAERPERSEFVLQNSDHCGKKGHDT
Method in brief: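 Membranes of HEK cells expressing rat 5-HT7, resuspended in 50 mM Tris HCl pH 7.4 with 0.5 mM EDTA, 10 mM MgSO4, 2 mM CaCl2, 10 µM pargyline, 0.1% ascorbic acid; 20 µg protein with 0.3 nM [3H]5-CT, 2 h at room temperature; nonspecific binding with 10 µM 5-HT; filtration, scintillation counting; IC50 by log regression, Ki via Cheng-Prusoff.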

[3] = Partition coefficient (logP); type: physicochemical; conditions: octanol/water
[4] = molecular target: 5-hydroxytryptamine receptor 7 (Rattus norvegicus) (UniProt P32305); experiment: Effect on basal adenylate cyclase activity relative to potency of methiothepin using rat 5-HT7 receptor expressed in HEK cells; type: cell-based; conditions: HEK293
Chain of 5-hydroxytryptamine receptor 7 (Rattus norvegicus) (P32305 whole entry): as above

Row | SMILES | pKa [1] | Ki [2] | logP [3] | logP ([3]; read-out: logP) | cAMP [4]
1 | COc1ccc2c(c1)N(CCN(C)C)CCO2 | 8.6 | 1180 nM and 1100 nM | 1.6 | 1.6 | –
2 | COc1ccc2c(c1)CCN(CCCNS(=O)(=O)c1ccc(C)cc1)C2 | 7 | 520 nM | – | 3 | -61%
3 | COc1ccc2c(c1)CCN(CCCNS(=O)(=O)c1cccc3ccccc13)C2 | 7 | 360 nM | – | 3.6 | -104%
4 | COc1ccc2[nH]cc(C3=CCN(Cc4ccccc4)CC3)c2c1 | 7.7 | 1100 nM | – | 4.3 | -65%
5 | COc1ccccc1N1CCN(CCNS(=O)(=O)c2ccc(C)cc2)CC1 | 7.4 | 75 nM | – | 2.2 | -66%
6 | CCN(CCCN1CCc2cc(OC)ccc2C1)S(=O)(=O)c1ccc(OC)cc1 | 7.4 | 29 nM | – | 3.3 | -94%
7 | CCN(CCCN1CCc2cc(OC)ccc2C1)S(=O)(=O)c1ccccc1 | 7.4 | 54 nM | – | 3.1 | -93%
8 | CC1CCN(CC[C@H]2CCCN2S(=O)(=O)c2cccc(O)c2)CC1 | 10.4 | 1 nM | – | 2.7 | –
9 | COc1ccc(S(=O)(=O)NCCCN2CCc3cc(OC)ccc3C2)cc1 | 7 | 1200 nM | – | 2.5 | -84%
10 | COc1ccc2c(c1)c(CCN(C)C)cn2C | 9.2 | 1180 nM | – | 2.7 | -7%
11 | Cc1cccc(S(=O)(=O)N2CCC[C@@H]2CCN2CCC(C)CC2)c1 [SB-258741] | 10.4 | 3 nM | – | 3.7 | –
12 | COc1ccc2c(c1)CCN(CCCNS(=O)(=O)c1ccccc1)C2 | 7 | 75 nM | – | 2.3 | -36%
13 | CC1CCN(CC[C@H]2CCCN2S(=O)(=O)c2cccc3ccccc23)CC1 | 10.4 | 10 nM | – | 4.2 | –
14 | COc1ccc(S(=O)(=O)NCCCN2CCN(c3ccccc3OC)CC2)cc1 | 7.5 | 100 nM | – | 2.1 | -35%
15 | CCN(CCCN1CCN(c2ccccc2OC)CC1)S(=O)(=O)c1ccc(C)cc1 | – | 19 nM | – | – | -93%
16 | CSc1ccc2c(c1)[C@@H](N1CCN(C)CC1)Cc1ccccc1S2 | 8.1 | – | – | 3.4 | -100%
17 | CCN(CCCN1CCc2cc(OC)ccc2C1)S(=O)(=O)c1cccc2ccccc12 | 7.4 | 19 nM | – | 4.3 | -91%
18 | COc1ccccc1N1CCN(CCCNS(=O)(=O)c2ccc(C)cc2)CC1 | 7.5 | 52 nM | – | 2.6 | -20%
19 | CCN(CCCN1CCc2cc(OC)ccc2C1)S(=O)(=O)c1ccc(C)cc1 | 7.4 | 11 nM | – | 3.8 | -95%
